For 5 compounds, Activity, inhibition and fold change (FC) results are on record in ChEMBL document CHEMBL2440074, “An epoxyisoprostane is a major regulator of endothelial cell function” (J Med Chem, 2013).

The structures appear in SMILES notation. Calls of active or inactive are those of the source. No cut-off for these calls is given here.

Holding throughout (assay type): functional
For test [1], the species on record is Homo sapiens. The test is described as follows: Induction of HO-1 expression in HAEC at 3 uM after 4 hrs by qPCR analysis. The method in brief: (§1)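 Cultured HAECs, switched overnight to M199/10% FBS, exposed for 4 h to 3 μM lipid in M199 with 1% FBS, duplicate/replicate wells. Cells scraped, mRNA quantified by qPCR with GAPDH normalization; fold change of treated over untreated cells.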
Background: Quantitative PCR measures a nucleic acid by following its amplification.

For test [2], the species on record is Homo sapiens. Kind of test: Induction of HSP1A1 expression in HAEC at 3 uM after 4 hrs by qPCR analysis.
The species entered for test [3] is Homo sapiens. Kind of test: Induction of IL-8 expression in HAEC at 3 uM after 4 hrs by qPCR analysis. An outline of the steps:
as §1

The species entered for test [4] is Homo sapiens. Kind of test: Induction of ATF-3 expression in HAEC at 3 uM after 4 hrs by qPCR analysis. An outline of the steps:
as §1

For test [5], the species on record is Homo sapiens. Kind of test: Inhibition of IL-1beta-induced ICAM-1 mRNA expression in HAEC at 3 uM treated 1 hr before IL-1beta stimulation measured after 4 hrs by qPCR analysis. The method in brief: (§2)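 RNA measured by qPCR. HAECs preincubated 1 h with 3 μM EI4, then exposed 4 h to 20 ng/mL IL-1β with EI still present. Value reported as percent reduction of the IL-1β-induced fold change.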

For test [6], the species on record is Homo sapiens. Kind of test: Inhibition of IL-1beta-induced MCP-1 protein expression in HAEC at 3 uM treated 1 hr before IL-1beta stimulation measured after 4 hrs by ELISA. The method in brief:
(§3)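 HAECs preincubated 1 h with 3 μM EI4, then given 20 ng/mL IL-1β plus EI for 4 h. MCP-1 in the medium measured by ELISA and compared with IL-1β alone; significance by p value.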
(ELISA stands for enzyme-linked immunosorbent assay.)

Test [7] is filed under the species Homo sapiens. The test is described as follows: Induction of IL-8 expression in HAEC at 3 uM after 4 hrs by microarray assay relative to control. An outline of the steps: (§4)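 Microarray on RNA from duplicate HAEC wells given 3 μM EI4 or 6 μM PEIPC in M199 with 1% FBS for 4 h, or left untreated. Probes with detection p < 0.001 retained. Fold change is mean treated probe level over mean control probe level. Genes counted as regulated at ≥1.2-fold.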

The species named for test [8] is Homo sapiens. The test is described as follows: Inhibition of IL-1beta-induced CXCL1 mRNA expression in HAEC at 3 uM treated 1 hr before IL-1beta stimulation measured after 4 hrs by qPCR analysis. The method in brief: as §2
Test [9] is filed under the species Homo sapiens. Kind of test: Induction of VCAM-1 expression in HAEC at 3 uM after 4 hrs by microarray assay relative to control. The method in brief: as §4
For test [10], the species on record is Homo sapiens. Kind of test: Inhibition of IL-1beta-induced VCAM-1 mRNA expression in HAEC at 3 uM treated 1 hr before IL-1beta stimulation measured after 4 hrs by qPCR analysis. The method in brief: as §2
For test [11], the species on record is Homo sapiens. The test is described as follows: Induction of MCP1 expression in HAEC at 3 uM after 4 hrs by qPCR analysis. The method in brief:
as §1

For test [12], the species on record is Homo sapiens. Kind of test: Induction of MCP1 expression in HAEC at 3 uM after 4 hrs by microarray assay relative to control. An outline of the steps:
as §4

The species named for test [13] is Homo sapiens. The test is described as follows: Inhibition of IL-1beta-induced MCP-1 protein expression in HAEC at 3 uM co-treated with IL-1beta measured after 4 hrs by ELISA. The method in brief: as §3
For test [14], the species on record is Homo sapiens. Kind of test: Induction of IL-8 protein expression in HAEC at 0.75 to 1.5 uM after 4 hrs by ELISA. The method in brief: (§5)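 HAECs kept overnight in M199 with 10% FBS, then left untreated or given increasing EI concentrations for 4 h in M199 with 1% FBS, triplicate wells. IL-8 and MCP-1 in the collected medium quantified by ELISA. Significance versus untreated control by Student t test.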

The species named for test [15] is Homo sapiens. Kind of test: Induction of CXCL1 expression in HAEC at 3 uM after 4 hrs by microarray assay relative to control. An outline of the steps: as §4
Test [16] is filed under the species Homo sapiens. Kind of test: Induction of E-selectin expression in HAEC at 3 uM after 4 hrs by microarray assay relative to control. The method in brief: as §4
For test [17], the species on record is Homo sapiens. Kind of test: Inhibition of IL-1beta-induced IL-6 mRNA expression in HAEC at 3 uM treated 1 hr before IL-1beta stimulation measured after 4 hrs by qPCR analysis. The method in brief:
as §2

The species named for test [18] is Homo sapiens. The test is described as follows: Inhibition of IL-1beta-induced CXCL6 mRNA expression in HAEC at 3 uM treated 1 hr before IL-1beta stimulation measured after 4 hrs by qPCR analysis. The method in brief: as §2
Test [19] is filed under the species Homo sapiens. Kind of test: Induction of IL-6 expression in HAEC at 3 uM after 4 hrs by microarray assay relative to control. The method in brief:
as §4

The species named for test [20] is Homo sapiens. Kind of test: Induction of RelB expression in HAEC at 3 uM after 4 hrs by microarray assay relative to control. The method in brief:
as §4

Test [21] is described as follows: Decrease of IL-8 protein expression in HAEC at 6 uM after 4 hrs by ELISA. Conditions: Homo sapiens. The method in brief: as §5
The species named for test [22] is Homo sapiens. Kind of test: Induction of NfKB1A expression in HAEC at 3 uM after 4 hrs by microarray assay relative to control. An outline of the steps: as §4
The species entered for test [23] is Homo sapiens. The test is described as follows: Inhibition of IL-1beta-induced E-selectin mRNA expression in HAEC at 3 uM treated 1 hr before IL-1beta stimulation measured after 4 hrs by qPCR analysis. An outline of the steps:
as §2

The species entered for test [24] is Homo sapiens. Kind of test: Inhibition of IL-1beta-induced MCP-1 mRNA expression in HAEC at 3 uM treated 1 hr before IL-1beta stimulation measured after 4 hrs by qPCR analysis. An outline of the steps:
as §2

For test [25], the species on record is Homo sapiens. Kind of test: Induction of ICAM-1 expression in HAEC at 3 uM after 4 hrs by microarray assay relative to control. An outline of the steps: as §4
Test [26] is filed under the species Homo sapiens. Kind of test: Induction of CXCL6 expression in HAEC at 3 uM after 4 hrs by microarray assay relative to control. An outline of the steps: as §4
A short description of test [27]: Decrease of MCP-1 protein expression in HAEC at 6 uM after 4 hrs by ELISA. As to conditions: Homo sapiens. An outline of the steps:
as §5

The species named for test [28] is Homo sapiens. The test is described as follows: Induction of CXCL6 expression in HAEC at 6 uM after 4 hrs by microarray assay relative to control. The method in brief: as §4
For test [29], the species on record is Homo sapiens. Kind of test: Induction of E-selectin expression in HAEC at 6 uM after 4 hrs by qPCR analysis relative to control.
For test [30], the species on record is Homo sapiens. Kind of test: Induction of CXCL1 expression in HAEC at 6 uM after 4 hrs by microarray assay relative to control. The method in brief:
as §4

The species entered for test [31] is Homo sapiens. Kind of test: Induction of MCP1 expression in HAEC at 6 uM after 4 hrs by microarray assay relative to control. The method in brief: as §4
The species named for test [32] is Homo sapiens. Kind of test: Induction of VCAM-1 expression in HAEC at 6 uM after 4 hrs by microarray assay relative to control. An outline of the steps: as §4
Test [33] is filed under the species Homo sapiens. The test is described as follows: Induction of RelB expression in HAEC at 6 uM after 4 hrs by microarray assay relative to control. The method in brief: as §4
For test [34], the species on record is Homo sapiens. Kind of test: Induction of IL-6 expression in HAEC at 6 uM after 4 hrs by microarray assay relative to control. An outline of the steps: as §4
Test [35] is filed under the species Homo sapiens. The test is described as follows: Induction of ICAM-1 expression in HAEC at 6 uM after 4 hrs by microarray assay relative to control. An outline of the steps: as §4
For test [36], the species on record is Homo sapiens. Kind of test: Induction of IL-8 expression in HAEC at 6 uM after 4 hrs by microarray assay relative to control. The method in brief:
as §4

For test [37], the species on record is Homo sapiens. The test is described as follows: Induction of NfKB1A expression in HAEC at 6 uM after 4 hrs by microarray assay relative to control. The method in brief: as §4

With `CCCCC/C=C\C[C@H]1/C(=C\[C@@H]2O[C@H]2CCCC(=O)O)C(=O)C[C@H]1O`, the outcome in [1], in test [2], in test [3] and in [4] was Active.

One may read the inhibition as the share of the control response that was lost under treatment. In the case of `CCCCC/C=C\C[C@@H]1/C(=C\[C@H]2O[C@@H]2CCCC(=O)O)C(=O)C[C@H]1O`, the inhibition in test [5] turned out to be 52.3%; in test [8] it was 53.4%; in test [10], 92.1%; in test [17] it was 76%; in test [18], 87.6%; in [23], 69.5%. The inhibition in test [24] is 79.6%. Moreover, the result in test [1], in [2], in [11], in [14], in [3] and in [21] was Active. Also, the outcome in [4] and in test [27] was Active. Moreover, the inhibition result in test [6] and in test [13] was “Active” throughout. Moreover, the fold change (FC) came to 3 in [7]; 0.27 in test [9]; 0.2 in test [12]; 1.3 in test [15]; 0.21 in [16]; 0.6 in [19]. The fold change (FC) amounted to 0.8 in [20], 0.79 in [22], 0.75 in test [25] and 0.59 in test [26].

On to `CCCCC/C=C\C[C@@H]1/C(=C\C2O[C@@H]2CCCC(=O)O)C(=O)CC1O` (single isomer, unassigned), for which the outcome in test [1], in test [2], in [3] and in [4] was Active.

`CCCCC/C=C\C[C@H]1/C(=C\[C@@H]2O[C@H]2CCCC(=O)O)C(=O)C[C@@H]1O`: the outcome in [1], in [2], in test [11], in test [3] and in test [4] was Active.

Regarding `CCCCC/C=C\CC1/C(=C\C2OC2CCCC(=O)OC(COC(=O)CCCCCCCCCCCCCCC)COP(=O)([O-])OCC[N+](C)(C)C)C(=O)CC1O` (stereo not drawn), the result in [1], in test [11] and in [4] was Active. For the same compound, the fold change (FC) in test [28] is 1.4; in test [29] it was 2.38; in test [30], 4.8; in test [31], 13; in test [32], 1.2; in [33] it was 4.2. For the same compound, the fold change (FC) was 2.2 in test [34], 2.3 in [35], 17 in test [36] and 4 in test [37].
